Results pooled from the literature.
Protocols differ between the studies behind these lines.
Target: Calcium/calmodulin-dependent protein kinase kinase 1 (CAMKK1, Homo sapiens, UniProt Q8N5S9)

Nc1ncc2c(n1)-c1c([nH]c3ccc(C#CC4CC4)cc13)CCCC2 — remaining binding (binding, competition with immobilised ligand; 1 µM): 98%
Cc1cnn2ncc(-c3ccnc(N(C)C)n3)c2c1 — remaining binding (binding; 1 µM): 84%
O=C(c1ccc(Nc2ncc(Cl)c(-c3ccc(Cl)s3)n2)cc1)N1CCC(N2CCCC2)CC1 — remaining binding (binding, competition with immobilised ligand; 1 µM): 86%
CO[C@H]1CC[C@H](CNc2ccc(S(=O)(=O)NC(=O)c3ccc(N4CCN(CC5=C(c6ccc(Cl)cc6)CC(C)(C)CC5)CC4)cc3Oc3cnc4[nH]ccc4c3)cc2[N+](=O)[O-])CC1 — remaining binding (cell-free assay, competition with immobilised ligand; 1 µM): 83%
CCN1CCN(Cc2ccc(C(=O)Nc3ccc(C)c(Oc4ccc5c(c4)CC(=O)N5)c3)cc2C(F)(F)F)CC1 — remaining binding (binding, competition with immobilised ligand; 1 µM): 100%
C[C@@H](c1ccc(-n2cnc3c(N)ncnc32)cc1)N1CCc2nn(C)c(Cc3ccccc3)c2C1=O — remaining binding (binding, competition with immobilised ligand; 0.1 µM): 100%
CC(=O)N1CCC(c2ccc(C(=O)NC(=N)N)cc2C(F)(F)F)CC1 — remaining binding (cell-free assay, competition with immobilised ligand; 1 µM): 100%
Cc1cnc(Nc2ccc(C(=O)N3CCC(N4CCCC4)CC3)cc2)nc1-c1cc2ccccc2s1 — remaining binding (binding, competition with immobilised ligand; 1 µM): 79%
Cc1noc([C@H]2C[C@@H](c3ccc(C(F)(F)F)cc3)CN(C(=O)N3CCS(=O)(=O)C3)C2)n1 — remaining binding (cell-free assay, competition with immobilised ligand; 1 µM): 100%
COc1ncc2cc3ccccc3nc2c1C#N — remaining binding (cell-free assay, competition with immobilised ligand; 5 µM): 87%
N[C@@H]1CCN(c2nccc(-c3cnn4ncccc34)n2)C1 — remaining binding (binding; 1 µM): 100%
O=C(NCCCN1CCOCC1)c1ccc(Nc2ncc(Cl)c(-c3ccc(Cl)s3)n2)cc1 — remaining binding (binding, competition with immobilised ligand; 1 µM): 73%
Cc1cc(C)c(-n2ccn3nc(-c4cccnc4)cc23)cc1NC(=O)c1cc(C#N)cc(S(F)(F)(F)(F)F)c1 — remaining binding (cell-free assay, competition with immobilised ligand; 0.1 µM): 93.6%
C[C@H]1CCN(c2nccc(-c3cnn4ncccc34)n2)C1 — remaining binding (binding; 1 µM): 91%
CC(=O)Nc1c(C(C)=O)c(=O)n(C)c2nc(-c3ccc(Cl)cc3Cl)c(-c3ccc(Cl)cc3)cc12 — remaining binding (cell-free assay, competition with immobilised ligand; 1 µM): 100%
O=C(Nc1c[nH]nc1C(=O)NC1CCNCC1)c1cc(F)cc(F)c1 — remaining binding (binding, competition with immobilised ligand; 1 µM): 90%
CN(CCCC(F)(F)F)c1nccc(-c2cnn3ncccc23)n1 — remaining binding (binding; 1 µM): 100%
CNC(=O)c1ccc(Nc2ncc(C(F)(F)F)c(NCc3nccnc3N(C)S(C)(=O)=O)n2)cc1 — remaining binding (cell-free assay, competition with immobilised ligand; 0.1 µM): 75%
CC1CCCN1c1nccc(-c2cnn3ncccc23)n1 (stereo not shown) — remaining binding (binding; 1 µM): 100%
CNCc1ccccc1-c1csc([C@@H](C)Nc2nc(C)nc3cc(OC)c(OC)cc23)c1 — remaining binding (cell-free assay, competition with immobilised ligand; 1 µM): 100%
CN(c1nccc(-c2cnn3ncccc23)n1)C1CC1 — remaining binding (binding; 1 µM): 100%
CNC(=O)[C@@H]1CC[C@@H](n2c(-c3ccc4cnccc4c3)nc3ccc(C(=O)NCc4cccc(C(N)=O)c4)cc32)C1 — remaining binding (binding, competition with immobilised ligand; 1 µM): 94%
